Test [1] relates to Mus musculus. Nature of the test: Compound tested for the effect on total white blood cell count and reported as percentage change from control on day 5 at 22.63 mg/kg (ip). Type of test: functional. The method, boiled down: (§1)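 Total white blood cell count in mice. Treatment was intraperitoneal at the listed mg/kg doses, 10 mice per group. Counts were taken on days 3, 5 and 7 and expressed as % change from control, with the control being each group's predose value. Significance was taken at p ≤ 0.05.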

Test [2] has as its system Mus musculus. Nature of the test: Compound tested for the effect on total white blood cell count and reported as percentage change from control on day 5 at 90.5 mg/kg (ip). Type of test: functional. The method, boiled down:
as §1

The test system of test [3] is Mus musculus. Nature of the test: Compound tested for the effect on total white blood cell count and reported as percentage change from control on day 7 at 40.25 mg/kg (ip). Type of test: functional. The method, boiled down: as §1
In test [4] the test system is Mus musculus. Nature of the test: Compound tested for the effect on total white blood cell count and reported as percentage change from control on day 5 at 40.25 mg/kg (ip). In kind it is functional. Summed up:
as §1

Test [5] concerns Mus musculus. Nature of the test: Compound tested for the effect on total white blood cell count and reported as percentage change from control on day 3 at 90.5 mg/kg (ip). Type of test: functional. Summed up:
as §1

Test [6] has as its system Lewis lung carcinoma cell line. Nature of the test: Effect of compound on Lewis Lung carcinoma after single dose injected intraperitoneally on day 1 recorded as percentage of cured animals at OD of 64 mg/kg. The following applies: Mus musculus, route intraperitoneal.
The subject of test [7] is Mus musculus. Nature of the test: Compound tested for the effect on total white blood cell count and reported as percentage change from control on day 3 at 22.63 mg/kg (ip). In kind it is functional. The method, boiled down: as §1
Test [8] deals with Mus musculus. Nature of the test: Compound tested for the effect on total white blood cell count and reported as percentage change from control on day 3 at 11.31 mg/kg (ip). Type of test: functional. The method, boiled down: as §1
In test [9] the test system is Lewis lung carcinoma cell line. Nature of the test: Effect of compound on Lewis Lung carcinoma after single dose injected intraperitoneally on day 1 recorded as animal weight difference of the treated and the control (T-C) at OD of 64 mg/kg. In kind it is functional, Mus musculus. The following applies: route intraperitoneal.
Test [10] has as its system Lewis lung carcinoma cell line. Nature of the test: Effect of compound on Lewis Lung carcinoma after single ip injection on day 1 recorded as animal weight difference of the treated and the control (T-C) at OD of 64-2 mg/kg. Type of test: functional, Mus musculus.
For test [11], the system named is Mus musculus. Nature of the test: Compound tested for the effect on total white blood cell count and reported as percentage change from control on day 3 at 40.25 mg/kg (ip). Type of test: functional. The method, boiled down: as §1
Test [12] deals with 3EM 37. Nature of the test: Compound tested for toxicity against 3EM 37 mouse ependymoblastoma after single ip injection on day 1 at optimal dose (OD) of 100 mg/kg on the 5th day after the injection of the compound; (10/10). To be noted: route intraperitoneal.
For test [13], the system named is 3EM 37. Nature of the test: Compound tested for activity against 3EM 37 mouse ependymoblastoma after single ip injection on day 1 at optimal dose of 128 mg/kg (Dose range 256-16). Type of test: functional. The following applies: route intraperitoneal.
Test [14] has as its system 3EM 37. Nature of the test: Effect of compound on 3EM 37 mouse ependymoblastoma after single ip injection on day 1 recorded as animal weight difference of the treated and the control (T-C) at OD of 100 mg/kg. Type of test: functional. To be noted: route intraperitoneal.
In test [15] the test system is 3EM 37. Nature of the test: Effect of compound on 3EM 37 mouse ependymoblastoma after single ip injection on day 1 recorded as percentage of cured animals at OD of 100 mg/kg. The following applies: route intraperitoneal. Type of test: functional.

Molecules are shown by their SMILES. Where “and” joins values, the source holds several entries; their conditions need not be identical. Equal values may be shown once.

As for `O=NN(CCCl)C(=O)NCCCl` [CARMUSTINE], the Change in the test with Mus musculus [1] is -28% and -42%; in the test with Mus musculus [2] it was -48%; in the test on Mus musculus [3] it was -41%; in the test with Mus musculus [4], -22%; with Mus musculus [5] it was -68%; with Mus musculus [7], -33%. Moreover, the Change in the test with Mus musculus [8] was -47%; with Mus musculus [11] it was -46%. The T/C – broadly, the ratio of treated to control – in test [6] is listed as over 353%. The compound also yielded a T-C in test [9] of -3.5 g. In addition, in test [10], the Optimal dose is 32 mg/kg.
In the case of `CC1CCC(NC(=O)N(CCCl)N=O)CC1` (stereo not given) [SEMUSTINE], the Survival in the test on 3EM 37 [12] turned out to be 9. This compound yielded an Optimal dose in the test on 3EM 37 [13] of 128 mg/kg. In addition, the T-C with 3EM 37 [14] stood at 1 g. In the test on 3EM 37 [15], this compound showed a T/C of 204%.

These data come from ChEMBL document CHEMBL1121486, “Synthesis of nitrosourea derivatives of pyridine and piperidine as potential anticancer agents” (1980).
